Experiments:
Type in all cases: cell-based
[1] = target: Muscarinic acetylcholine receptor M2 and M5 (Homo sapiens) (UniProt P08172+P08912); experiment: Selectivity ratio of Ki for human muscarinic M5 receptor expressed in CHO-K9 cells to Ki for human muscarinic M2 receptor expressed in CHO-K9 cells
Summary of the method: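 Ratio of mean Ki values. Each Ki came from an individual [3H]NMS competition experiment at the given CHO-hMxR subtype, converting IC50 to Ki by Cheng-Prusoff before averaging.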

[2] = target: T1, Muscarinic acetylcholine receptor M4 (Homo sapiens, UniProt P08173); experiment: Displacement of [3H]-NMS from human muscarinic M4 receptor expressed in CHO-K9 cells after 3 hrs by microbeta2 scintillation counting method
T1 sequence (P08173 whole entry): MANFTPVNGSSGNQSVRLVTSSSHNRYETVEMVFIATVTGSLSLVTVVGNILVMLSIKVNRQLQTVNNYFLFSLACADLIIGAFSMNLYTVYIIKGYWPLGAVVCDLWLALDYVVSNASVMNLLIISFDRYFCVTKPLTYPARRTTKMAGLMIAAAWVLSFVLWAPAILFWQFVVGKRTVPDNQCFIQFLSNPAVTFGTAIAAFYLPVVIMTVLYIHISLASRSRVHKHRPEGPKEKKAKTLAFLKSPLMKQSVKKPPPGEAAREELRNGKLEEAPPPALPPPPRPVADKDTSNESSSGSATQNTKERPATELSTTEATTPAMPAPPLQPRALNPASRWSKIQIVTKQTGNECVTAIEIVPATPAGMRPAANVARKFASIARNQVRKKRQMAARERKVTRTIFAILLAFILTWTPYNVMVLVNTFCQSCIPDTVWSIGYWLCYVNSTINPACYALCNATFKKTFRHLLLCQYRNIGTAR
Summary of the method: (§1)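 [3H]NMS competition binding on intact CHO-hMxR cells in L15 medium with 1% BSA, 3 h at 22 ± 1 °C with gentle shaking. [3H]NMS was 0.2 nM (M1, M2, M3), 0.1 nM (M4) or 0.3 nM (M5). […] Cells were lysed in urea/acetic acid/Triton and counted by liquid scintillation. Ki from Cheng-Prusoff. Triplicates, ≥3 experiments.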

[3] = target: T2, Muscarinic acetylcholine receptor M1 (Homo sapiens, UniProt P11229); experiment: Displacement of [3H]-NMS from human muscarinic M1 receptor expressed in CHO-K9 cells after 3 hrs by microbeta2 scintillation counting method; summary of the method: as §1
T2 sequence (P11229 whole entry): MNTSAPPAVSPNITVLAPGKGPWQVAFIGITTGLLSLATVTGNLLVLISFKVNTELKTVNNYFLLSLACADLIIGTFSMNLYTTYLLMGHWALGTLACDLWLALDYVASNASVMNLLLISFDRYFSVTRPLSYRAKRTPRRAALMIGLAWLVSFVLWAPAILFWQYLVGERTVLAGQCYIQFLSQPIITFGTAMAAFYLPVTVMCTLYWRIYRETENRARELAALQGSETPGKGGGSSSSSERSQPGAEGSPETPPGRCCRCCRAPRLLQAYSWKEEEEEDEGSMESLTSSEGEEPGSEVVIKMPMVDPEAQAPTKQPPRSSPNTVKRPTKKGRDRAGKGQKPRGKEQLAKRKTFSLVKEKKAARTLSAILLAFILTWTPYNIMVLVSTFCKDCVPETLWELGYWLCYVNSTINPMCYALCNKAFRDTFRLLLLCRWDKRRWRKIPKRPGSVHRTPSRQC

Chain of Muscarinic acetylcholine receptor M2 and M5 (Homo sapiens) (P08172 whole entry, looked up): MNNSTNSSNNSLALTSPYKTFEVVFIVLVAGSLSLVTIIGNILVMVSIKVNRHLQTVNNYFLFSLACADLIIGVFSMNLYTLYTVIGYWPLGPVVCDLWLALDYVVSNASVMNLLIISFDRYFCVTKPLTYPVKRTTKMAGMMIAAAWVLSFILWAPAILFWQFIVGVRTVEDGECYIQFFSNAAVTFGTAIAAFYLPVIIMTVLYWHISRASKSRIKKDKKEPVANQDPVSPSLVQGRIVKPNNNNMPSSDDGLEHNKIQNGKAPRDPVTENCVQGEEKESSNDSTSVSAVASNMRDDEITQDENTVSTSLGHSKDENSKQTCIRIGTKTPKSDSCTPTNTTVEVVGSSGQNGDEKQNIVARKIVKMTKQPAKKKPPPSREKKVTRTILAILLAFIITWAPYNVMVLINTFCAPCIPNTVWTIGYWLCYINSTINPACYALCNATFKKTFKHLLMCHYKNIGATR
Chain of Muscarinic acetylcholine receptor M2 and M5 (Homo sapiens) (P08912 whole entry, looked up): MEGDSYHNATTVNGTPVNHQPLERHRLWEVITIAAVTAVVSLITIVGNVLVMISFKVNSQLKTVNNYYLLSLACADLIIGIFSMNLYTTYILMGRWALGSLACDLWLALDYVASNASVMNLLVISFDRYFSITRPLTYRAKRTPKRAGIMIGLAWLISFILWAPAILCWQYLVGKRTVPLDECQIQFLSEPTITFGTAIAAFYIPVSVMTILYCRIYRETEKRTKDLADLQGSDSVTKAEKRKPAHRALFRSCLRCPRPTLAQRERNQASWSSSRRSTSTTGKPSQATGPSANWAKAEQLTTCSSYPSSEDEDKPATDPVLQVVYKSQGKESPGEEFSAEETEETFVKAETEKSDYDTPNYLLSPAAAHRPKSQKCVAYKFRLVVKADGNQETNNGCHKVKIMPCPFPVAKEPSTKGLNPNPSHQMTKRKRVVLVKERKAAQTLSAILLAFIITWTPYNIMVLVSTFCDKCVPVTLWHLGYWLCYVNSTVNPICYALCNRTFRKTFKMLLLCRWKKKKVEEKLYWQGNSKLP

`CC(=O)N[C@@H](CCCCN)C(=O)N[C@@H](C)C(=O)N[C@@H](CCCNC(=N)N)C(=O)NCCN1CCN(CCCCC2CCN(CC(=O)N3c4ccccc4NC(=O)c4ccccc43)CC2)CC1` showed a Ratio Ki [1] of 4900, a Ki [2] of 2.09 nM and a Ki [3] of 2.29 nM.

In the case of `CC(=O)N[C@@H](CCCCN)C(=O)N[C@@H](CCCNC(=N)N)C(=O)NCCCCC1CCN(CC(=O)N2c3ccccc3NC(=O)c3ccccc32)CC1`, the Ratio Ki [1] is reported as 400, the Ki [2] is reported as 61.7 nM and the Ki [3] is reported as 41.7 nM.
